Active and inactive are the calls of the source. The rule behind the calls is not given here. Positions of bridges follow the written chain, without caps; N, C: chain ends. Residues, ends and D or L forms follow the SMILES beside them.

Data set [1] can be described thus: Drug internalization in mouse RAW264.7 using FITC-labeled compound at 2 uM pre-incubated for 1 hr with lipid rafts disruptor methyl-beta-cyclodextrin followed by compound addition and subsequent incubation for 2 hrs by flow cytometry. Type of data set: ADME, cell-based. The settings on record: raw264.7, 2 h. The essentials: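 RAW264.7 cells were pretreated 1 h at 37 °C with 3 mM amiloride, 20 µM nocodazole, 6 µg/mL chlorpromazine or 5 mM MβCD. FITC-labeled peptide was then added for 2 h at 37 °C. Extracellular fluorescence was quenched with 0.4% Trypan blue and intracellular fluorescence read by flow cytometry against an untreated control.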

A short description of data set [2]: Induction of hemolysis in mouse RBC at 100 uM incubated for 1 hrs at 37 degC. In kind it is cell-based, Erythrocyte. The settings on record: red blood cells (erythrocytes), read-out: Activity. The essentials:
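Fresh mouse erythrocytes were washed three times in 0.9% NaCl, and an 8% suspension was incubated with peptide (2-fold dilutions, 100 to 0.3125 µM) for 1 h at 37 °C. Released hemoglobin was read at 540 nm. 1% Triton X-100 defined 100% lysis; polymyxin served as positive control and NaCl as negative.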

Data set [3] has as its system Salmonella typhimurium. Briefly: Bactericidal activity against 2 hrs-gentamicin pre-exposed Salmonella typhimurium ATCC 14028 assessed as reduction colony forming units at 20 uM incubated for 10 hrs. Type of data set: functional, Salmonella enterica subsp. enterica serovar Typhimurium. The essentials: (§1)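 Macrophage protection assay. RAW264.7 cells (5 × 10^4/well, 24 h) were infected with S. Typhimurium ATCC14028 at MOI 10 for 1 h in DMEM/10% FBS, exposed to 100 µg/mL gentamicin for 2 h at 37 °C, and PBS-washed. Peptides in DMEM/10% FBS were added for 10 h. Cells were lysed with 0.1% Triton X-100 and CFU plated; log10 CFU reduction versus untreated cells. Three replicates; two independent experiments; one-way ANOVA with Tukey.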

For data set [4], the system named is Salmonella typhimurium. The data set can be described thus: Bactericidal activity against 2 hrs-gentamicin pre-exposed Salmonella typhimurium ATCC 14028 assessed as reduction colony forming units at 20 uM incubated for 10 hrs relative to marine peptide N6. In kind it is functional, Salmonella enterica subsp. enterica serovar Typhimurium. Details: scale not given: the % may be the effect or the level left. The essentials: as §1

The subject of data set [5] is Salmonella typhimurium. The data set can be described thus: Antibacterial activity against Salmonella typhimurium ATCC 14028 infected in ICR mouse model of peritonitis assessed as mouse survival at 1 umol/kg, ip dosed at 0.5 and 8 hrs post infection and measured daily for 7 days.
Data set [6] deals with Salmonella typhimurium. The data set can be described thus: Bactericidal activity against 2 hrs-gentamicin pre-exposed Salmonella typhimurium ATCC 14028 assessed as reduction colony forming units at 50 uM incubated for 10 hrs relative to marine peptide N6. Type of data set: functional, Salmonella enterica subsp. enterica serovar Typhimurium. Details: scale not given: the % may be the effect or the level left. The essentials:
as §1

Data set [7] concerns Salmonella typhimurium. Briefly: Antibacterial activity against Salmonella typhimurium ATCC 14028 infected in ICR mouse model of peritonitis assessed as reduction colony forming units in spleen at 1 to 2 umol/kg, ip dosed at 2 hrs post infection and measured after 10 hrs post dose relative to marine peptide N6. Further details: scale not given: the % may be the effect or the level left. In kind it is functional, Salmonella enterica subsp. enterica serovar Typhimurium. The essentials:
(§2)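 Female ICR mice, six weeks old (six per group), were infected ip with S. Typhimurium ATCC14028 (5 × 10^5 CFU, 0.5 mL). Peptide was given ip at 1, 1.5 or 2 µmol/kg 2 h post-infection. Mice were killed 10 h after treatment, and kidneys and spleens were homogenized in sterile PBS for CFU counts of translocated bacteria. PBS-treated mice served as negative control, ciprofloxacin-treated mice as positive.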

The test system of data set [8] is Salmonella typhimurium. The data set can be described thus: Antibacterial activity against Salmonella typhimurium ATCC 14028 infected in ICR mouse model of peritonitis assessed as reduction colony forming units in kidney at 1 to 2 umol/kg, ip dosed at 2 hrs post infection and measured after 10 hrs post dose relative to marine peptide N6. In kind it is functional, Salmonella enterica subsp. enterica serovar Typhimurium. Further details: scale not given: the % may be the effect or the level left. The essentials: as §2

For data set [9], the system named is Salmonella typhimurium. Briefly: Antibacterial activity against Salmonella typhimurium ATCC 14028 assessed as microbial inhibition zone pretreated for 1 hr at 4 to 100 degC by inhibition zone assay. The settings on record: Salmonella enterica subsp. enterica serovar Typhimurium.
The test system of data set [10] is Salmonella typhimurium. The data set can be described thus: Antibacterial activity against Salmonella typhimurium ATCC 14028 infected in ICR mouse model of peritonitis assessed as mouse survival at 2 umol/kg, ip dosed at 0.5 and 8 hrs post infection and measured daily for 7 days.

In the case of `CC(C)[C@H](NC(=O)CCCCCN1C(=O)CC(SC[C@H](N)C(=O)N[C@@H](Cc2ccc(O)cc2)C(=O)NCC(=O)N[C@@H](CCCNC(=N)N)C(=O)N[C@@H](CCCCN)C(=O)N[C@@H](CCCCN)C(=O)N[C@@H](CCCNC(=N)N)C(=O)N[C@@H](CCCNC(=N)N)C(=O)N[C@@H](CCC(N)=O)C(=O)N[C@@H](CCCNC(=N)N)C(=O)N[C@@H](CCCNC(=N)N)C(=O)N[C@@H](CCCNC(=N)N)C(=O)O)C1=O)C(=O)N[C@@H](CCCNC(N)=O)C(=O)Nc1ccc(COC(=O)NCC(=O)N[C@@H](Cc2ccccc2)C(=O)N[C@@H](C)C(=O)N[C@@H](Cc2c[nH]c3ccccc23)C(=O)N[C@@H](CC(N)=O)C(=O)N[C@H](C(=O)N[C@H]2CSSC[C@@H](C(=O)N[C@@H](Cc3cnc[nH]3)C(=O)N[C@@H](CCCNC(=N)N)C(=O)N[C@@H](CCCNC(=N)N)C(=O)N[C@@H](C)C(=O)N[C@@H](CC(N)=O)C(=O)O)NC(=O)[C@H](C(C)C)NC(=O)[C@H](CCCNC(=N)N)NC(=O)[C@H](C(C)C)NC(=O)CNC(=O)[C@H](CC(N)=O)NC(=O)[C@H](CCCNC(=N)N)NC(=O)[C@H](Cc3ccc(O)cc3)NC(=O)[C@H](C(C)C)NC2=O)C(C)C)cc1` (stereo partly drawn), the Drug uptake result in [1] was “Active”. Besides, the hemolysis at 1 h, 100 µM in data set [2] is 3.81%. For the same molecule, the Activity in the data set on Salmonella typhimurium [3] came to 1.06 log10CFU; with Salmonella typhimurium [4], 67.2%; in the data set with Salmonella typhimurium [5], 66.7%; in the data set on Salmonella typhimurium [6] it was 76.2%; in the data set with Salmonella typhimurium [7] it was 81%; with Salmonella typhimurium [8], 81%.

For `CC(C)[C@@H]1NC(=O)CNC(=O)[C@H](CC(N)=O)NC(=O)[C@H](CCCNC(=N)N)NC(=O)[C@H](Cc2ccc(O)cc2)NC(=O)[C@H](C(C)C)NC(=O)[C@@H](NC(=O)[C@@H](NC(=O)[C@H](CC(N)=O)NC(=O)[C@H](Cc2c[nH]c3ccccc23)NC(=O)[C@H](C)NC(=O)[C@H](Cc2ccccc2)NC(=O)CN)C(C)C)CSSC[C@@H](C(=O)N[C@@H](Cc2cnc[nH]2)C(=O)N[C@@H](CCCNC(=N)N)C(=O)N[C@@H](CCCNC(=N)N)C(=O)N[C@@H](C)C(=O)N[C@@H](CC(N)=O)C(N)=O)NC(=O)[C@H](C(C)C)NC(=O)[C@H](CCCNC(=N)N)NC1=O` (H-GFAWNVCVYRNGVRVCHRRAN-NH2; disulfide 7-16), the Drug uptake entry in data set [1] is on record as “Active”. For the same molecule, the hemolysis at 1 h, 100 µM in data set [2] amounted to 2.05%. Further, in the data set with Salmonella typhimurium [9], the outcome was Active. Besides, the Activity stood at 2.01 log10CFU in the data set on Salmonella typhimurium [3]; 96.3% with Salmonella typhimurium [4]; 66.7% in the data set with Salmonella typhimurium [5]; 97.6% with Salmonella typhimurium [6]; 100% with Salmonella typhimurium [10]; 200% with Salmonella typhimurium [7]. For the same molecule, the Activity with Salmonella typhimurium [8] came out at 200%.

Source of the values: ChEMBL document CHEMBL4196141, “Improved Antibacterial Activity of the Marine Peptide N6 against Intracellular Salmonella Typhimurium by Conjugating with the Cell-Penetrating Peptide Tat11 via a Cleavable Linker” (J Med Chem, 2018).
